Source: ChEMBL document CHEMBL2429803, “Animal toxicity of hairpin pyrrole-imidazole polyamides varies with the turn unit” (J Med Chem, 2013)

Key:
[1] = Metabolic stability in mouse liver microsomes after 1 hr by LC/MS/MS analysis; type: ADME, Microsome; details: read-out: Stability
Procedure, shortened: (§1)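 Compound incubated at 37 °C for 60 min with 1 mg/mL human or mouse liver microsomes in 100 mM KH2PO4, 3 mM MgCl2, pH 7.4, with 2 mM NADPH or without it. Stopped with ice-cold methanol, then precipitate removed. Analyzed by LC/MS/MS as % remaining versus time zero. Duplicates.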

Mus musculus [2] = assay: Acute toxicity in C57BL/6J mouse assessed as karyomegaly at 10 mg/kg, sc after 9 days; type: organism-based; set-up: dose 10 mg/kg, route subcutaneous; details: in vivo, 216 h
Procedure, shortened: (§2)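 Male C57BL/6J mice, 8 weeks old, received a single sc dose (1, 3 or 10 mg/kg in 25% DMSO/saline, n = 4 per group) and were sacrificed after 9 days. Two representative animals per group were fixed in 10% formalin. Cecum, duodenum, heart, ileum, kidney, liver, lung, pancreas, spleen and stomach were examined blind by a veterinary pathologist and lesions graded mild, moderate or severe.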

Mus musculus [3] = assay: Toxicity in C57BL/6J mouse assessed as morbidity at 1 mg/kg, sc administered every 3 days for a cycle of 3 injections; type: organism-based; set-up: dose 1 mg/kg, route subcutaneous; details: in vivo, 72 h
Procedure, shortened: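 Male C57BL/6J mice, 3 per group, given 1 mg/kg sc every 3 days. Weight recorded on injection days. Watched for signs of duress. Humane end point was visible duress or weight loss over 15% of starting body weight.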

Mus musculus [4] = assay: Acute toxicity in C57BL/6J mouse assessed as lesions in heart at 1 to 10 mg/kg, sc after 9 days; type: organism-based; set-up: dose 1-10 mg/kg, route subcutaneous; details: in vivo, 216 h; procedure, shortened: as §2
Mus musculus [5] = assay: Acute toxicity in C57BL/6J mouse assessed as milder tubular regeneration at 10 mg/kg, sc after 9 days; type: organism-based; set-up: dose 10 mg/kg, route subcutaneous; details: in vivo, 216 h; procedure, shortened: as §2
[6] = Metabolic stability in mouse liver microsomes after 1 hr by LC/MS/MS analysis in presence of NADPH; type: ADME, Microsome; details: read-out: Stability; procedure, shortened: as §1
Mus musculus [7] = assay: Toxicity in C57BL/6J mouse assessed as epithelial necrosis and apoptosis in kidney at 1 mg/kg, sc administered every 3 days for a cycle of 3 injections measured 2 days post last injection; type: organism-based; set-up: dose 1 mg/kg, route subcutaneous; details: in vivo, 48 h
Procedure, shortened: (§3)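 Male C57BL/6J mice, 8 weeks old, given 1 mg/kg sc every 3 days for three injections and sacrificed 2 days after the last one. Two mice per group fixed in 10% formalin. A veterinary pathologist, blinded, examined cecum, duodenum, heart, ileum, kidney, liver, lung, pancreas, spleen and stomach. Lesions graded mild, moderate or severe.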

Mus musculus [8] = assay: Acute toxicity in C57BL/6J mouse assessed as lesions in GI tract at 1 to 10 mg/kg, sc after 9 days; type: organism-based, Gastrointestinal tract; set-up: dose 1-10 mg/kg, route subcutaneous; details: in vivo, 216 h; procedure, shortened: as §2
Mus musculus [9] = assay: Acute toxicity in C57BL/6J mouse assessed as lesions in pancreas at 1 to 10 mg/kg, sc after 9 days; type: organism-based; set-up: dose 1-10 mg/kg, route subcutaneous; details: in vivo, 216 h; procedure, shortened: as §2
Mus musculus [10] = assay: Acute toxicity in C57BL/6J mouse assessed as weight loss at 10 mg/kg, sc after 9 days; type: organism-based; set-up: dose 10 mg/kg, route subcutaneous; details: in vivo, 216 h
Procedure, shortened: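 Male C57BL/6J mice, 8 weeks old, were acclimated 3 days and then given a single sc injection of 1, 3 or 10 mg/kg in 25% DMSO/saline vehicle (up to 200 μL), n = 4 per group. Weight, behaviour and appearance were monitored daily for 9 days before sacrifice. The humane end point was visible duress or weight loss over 15% of the original.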

Mus musculus [11] = assay: Toxicity in C57BL/6J mouse assessed as karyomegaly in kidney at 1 mg/kg, sc administered every 3 days for a cycle of 3 injections measured 2 days post last injection; type: organism-based; set-up: dose 1 mg/kg, route subcutaneous; details: in vivo, 48 h; procedure, shortened: as §3
Mus musculus [12] = assay: Acute toxicity in C57BL/6J mouse assessed as hepatocellular necrosis and apoptosis at 3 mg/kg, sc after 9 days; type: organism-based; set-up: dose 3 mg/kg, route subcutaneous; details: in vivo, 216 h; procedure, shortened: as §2
Mus musculus [13] = assay: Acute toxicity in C57BL/6J mouse assessed as diffuse hepatocellular necrosis and apoptosis at 3 to 10 mg/kg, sc after 9 days; type: organism-based; set-up: dose 3-10 mg/kg, route subcutaneous; details: in vivo, 216 h; procedure, shortened: as §2
Mus musculus [14] = assay: Toxicity in C57BL/6J mouse assessed as mild tubular attenuation in kidney at 1 mg/kg, sc administered every 3 days for a cycle of 3 injections measured 2 days post last injection; type: organism-based; set-up: dose 1 mg/kg, route subcutaneous; details: in vivo, 48 h; procedure, shortened: as §3
[15] = Metabolic stability in human liver microsomes after 1 hr by LC/MS/MS analysis; type: ADME, Microsome; details: read-out: Stability; procedure, shortened: as §1
Mus musculus [16] = assay: Toxicity in C57BL/6J mouse assessed as weight loss at 1 mg/kg, sc administered every 3 days for a cycle of 3 injections; type: organism-based; set-up: dose 1 mg/kg, route subcutaneous; details: in vivo, 72 h
Procedure, shortened: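 8-week-old male C57BL/6J mice, acclimated 3 days, groups of three, dosed sc in 25% DMSO/saline vehicle once every 3 days, sacrificed 2 days after the last injection. Body weight recorded on injection days and at end point; humane end point set at visible duress or >15% loss of original body weight.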

Mus musculus [17] = assay: Acute toxicity in C57BL/6J mouse assessed as lesions in lungs at 1 to 10 mg/kg, sc after 9 days; type: organism-based; set-up: dose 1-10 mg/kg, route subcutaneous; details: in vivo, 216 h; procedure, shortened: as §2
Mus musculus [18] = assay: Acute toxicity in C57BL/6J mouse at 10 mg/kg, sc after 9 days; type: organism-based; set-up: dose 10 mg/kg, route subcutaneous; details: in vivo, 216 h
Procedure, shortened: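 Single sc injection in male 8-week-old C57BL/6J mice (1, 3 or 10 mg/kg in 25% DMSO/saline; n = 4 per group), followed for 9 days with daily weighing, then sacrifice. Toxicity was assessed by blinded histopathology of two mice per group and by blinded serum ALT, AST, total bilirubin, BUN and creatinine from retroorbital blood of all mice.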

Mus musculus [19] = assay: Toxicity in C57BL/6J mouse assessed as mild multifocal hepatocellular necrosis and apoptosis in liver at 1 mg/kg, sc administered every 3 days for a cycle of 3 injections measured 2 days post last injection; type: organism-based; set-up: dose 1 mg/kg, route subcutaneous; details: in vivo, 48 h; procedure, shortened: as §3
Mus musculus [20] = assay: Acute toxicity in C57BL/6J mouse assessed as lesions in stomach at 1 to 10 mg/kg, sc after 9 days; type: organism-based; set-up: dose 1-10 mg/kg, route subcutaneous; details: in vivo, 216 h; procedure, shortened: as §2
[21] = Metabolic stability in human liver microsomes after 1 hr by LC/MS/MS analysis in presence of NADPH; type: ADME, Microsome; details: read-out: Stability; procedure, shortened: as §1
Mus musculus [22] = assay: Toxicity in C57BL/6J mouse assessed as weight loss at 10 mg/kg, sc; type: organism-based; set-up: dose 10 mg/kg, route subcutaneous; details: in vivo
Procedure, shortened: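 Single sc injection in 25% DMSO/saline to 8-week-old male C57BL/6J mice acclimated 3 days; groups of four receiving 1, 3 or 10 mg/kg. Weight monitored daily for 9 days, then sacrifice; euthanasia on visible duress or weight loss beyond 15% of original body weight.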

Structure (SMILES): CN(CCCNC(=O)c1cccc(C(=O)O)c1)CCCNC(=O)c1cc(NC(=O)c2cc(NC(=O)c3cc(NC(=O)c4nc(NC(=O)[C@H](N)CCNC(=O)c5cc(NC(=O)c6cc(NC(=O)c7cc(NC(=O)c8nccn8C)cn7C)cn6C)cn5C)cn4C)cn3C)cn2C)cn1C
- remaining at 1 h [1]: > 90%
- Activity (Mus musculus [2]): Toxic
- Activity (Mus musculus [3]): Non-toxic
- Activity (Mus musculus [4]): Non-toxic
- Activity (Mus musculus [5]): Toxic
- remaining at 1 h [6]: > 90%
- Activity (Mus musculus [7]): Toxic
- Activity (Mus musculus [8]): Non-toxic
- Activity (Mus musculus [9]): Non-toxic
- Activity (Mus musculus [10]): Toxic
- Activity (Mus musculus [11]): Toxic
- Activity (Mus musculus [12]): Toxic
- Activity (Mus musculus [13]): Toxic
- Activity (Mus musculus [14]): Toxic
- remaining at 1 h [15]: > 90%
- Activity (Mus musculus [16]): Non-toxic
- Activity (Mus musculus [17]): Non-toxic
- Activity (Mus musculus [18]): Non-toxic
- Activity (Mus musculus [19]): Toxic
- Activity (Mus musculus [20]): Non-toxic
- remaining at 1 h [21]: > 90%
- Activity (Mus musculus [22]): > 15%
